Measurements: ChEMBL document CHEMBL2057126, “Discovery of new inhibitors of Cdc25B dual specificity phosphatases by structure-based virtual screening” (J Med Chem, 2012)
Calls of active or inactive are those of the source. No cut-off for these calls is given here.

Tests used:
[1] = Inhibition of Cdc25; design: species or system Homo sapiens
[2] = tested on: MCF7; assay: Growth inhibition against human MCF7 cells expressing Cdc25A-C assessed as cell viability at 200 uM after 72 hrs by MTS assay; assay type: functional, cell-based
Summary of the method: (§1)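 MCF-7 breast, PC-3 prostate and K562 leukaemia cells treated 72 h with inhibitor or DMSO vehicle control, then cell viability measured. Values are mean ± SD of three experiments; significance by Student's t test, p ≤ 0.05.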

[3] = molecular target: T1, M-phase inducer phosphatase 2 (Homo sapiens) (UniProt P30305); assay: Inhibition of recombinant phosphatase activity of Cdc25B catalytic domain expressed in Escherichia coli BL21(DE3) using OMFP as substrate at 100 uM after 15 mins by fluorimetric assay
T1 sequence (whole entry): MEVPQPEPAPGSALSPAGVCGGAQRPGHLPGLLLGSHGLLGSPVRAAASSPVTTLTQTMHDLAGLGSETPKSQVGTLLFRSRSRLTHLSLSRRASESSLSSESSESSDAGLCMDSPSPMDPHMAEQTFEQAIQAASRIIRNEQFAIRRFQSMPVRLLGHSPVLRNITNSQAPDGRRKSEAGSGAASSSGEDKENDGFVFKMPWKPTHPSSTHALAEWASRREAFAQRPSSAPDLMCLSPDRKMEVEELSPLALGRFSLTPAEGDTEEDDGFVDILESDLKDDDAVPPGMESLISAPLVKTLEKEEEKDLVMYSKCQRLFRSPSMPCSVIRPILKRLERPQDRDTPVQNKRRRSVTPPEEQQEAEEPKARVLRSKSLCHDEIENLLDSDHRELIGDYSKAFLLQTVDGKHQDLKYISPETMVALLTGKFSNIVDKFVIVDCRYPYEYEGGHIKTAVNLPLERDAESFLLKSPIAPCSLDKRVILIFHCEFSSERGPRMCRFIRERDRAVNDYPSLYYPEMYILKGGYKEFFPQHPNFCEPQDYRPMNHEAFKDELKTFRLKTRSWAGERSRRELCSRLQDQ

[4] = molecular target: T2, M-phase inducer phosphatase 1 (Homo sapiens, UniProt P30304); assay: Inhibition of recombinant phosphatase activity of Cdc25A catalytic domain expressed in Escherichia coli BL21(DE3) using OMFP as substrate by Lineweaver-Burk plot analysis
T2 sequence (P30304 whole entry): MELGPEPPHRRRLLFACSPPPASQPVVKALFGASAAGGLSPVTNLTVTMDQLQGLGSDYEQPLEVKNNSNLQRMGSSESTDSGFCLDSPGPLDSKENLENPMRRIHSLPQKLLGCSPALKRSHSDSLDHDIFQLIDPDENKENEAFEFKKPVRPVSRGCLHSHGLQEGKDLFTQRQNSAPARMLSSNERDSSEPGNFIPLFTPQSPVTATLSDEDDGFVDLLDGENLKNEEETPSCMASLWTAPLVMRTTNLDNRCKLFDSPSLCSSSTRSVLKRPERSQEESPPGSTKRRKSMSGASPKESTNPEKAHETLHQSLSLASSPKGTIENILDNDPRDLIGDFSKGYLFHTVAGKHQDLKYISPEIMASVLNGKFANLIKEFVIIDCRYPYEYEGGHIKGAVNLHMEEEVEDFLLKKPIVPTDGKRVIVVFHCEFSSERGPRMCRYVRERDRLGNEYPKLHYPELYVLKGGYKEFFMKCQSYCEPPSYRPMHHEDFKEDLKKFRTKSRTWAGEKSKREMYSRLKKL
Summary of the method: (§2)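 Purified recombinant Cdc25A catalytic domain; phosphatase activity measured as OMFP hydrolysis versus inhibitor concentration to derive IC50, with Ki calculated from kinetic measurements. Results are averages ± SD of three determinations.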

[5] = tested on: PC-3; assay: Growth inhibition against human PC3 cells expressing Cdc25A-C assessed as cell viability at 200 uM after 72 hrs by MTS assay; assay type: functional, cell-based; summary of the method: as §1
[6] = molecular target: T3, M-phase inducer phosphatase 2 (Homo sapiens, UniProt P30305); assay: Competitive inhibition of recombinant phosphatase activity of Cdc25B catalytic domain expressed in Escherichia coli BL21(DE3) using OMFP as substrate by Lineweaver-Burk plot analysis
T3 sequence (P30305 whole entry): T1 sequence (whole entry)

[7] = molecular target: T1, M-phase inducer phosphatase 2 (Homo sapiens); details: K562, 200 uM
[8] = molecular target: T2, M-phase inducer phosphatase 1; assay: Inhibition of recombinant phosphatase activity of Cdc25A catalytic domain expressed in Escherichia coli BL21(DE3) using OMFP as substrate by spectrofluorimetric analysis; summary of the method: as §2
[9] = molecular target: T4, M-phase inducer phosphatase 3 (Homo sapiens) (UniProt P30307); assay: Inhibition of recombinant phosphatase activity of Cdc25C catalytic domain expressed in Escherichia coli BL21(DE3) using OMFP as substrate at 100 uM after 15 mins by fluorimetric assay
T4 sequence (whole entry): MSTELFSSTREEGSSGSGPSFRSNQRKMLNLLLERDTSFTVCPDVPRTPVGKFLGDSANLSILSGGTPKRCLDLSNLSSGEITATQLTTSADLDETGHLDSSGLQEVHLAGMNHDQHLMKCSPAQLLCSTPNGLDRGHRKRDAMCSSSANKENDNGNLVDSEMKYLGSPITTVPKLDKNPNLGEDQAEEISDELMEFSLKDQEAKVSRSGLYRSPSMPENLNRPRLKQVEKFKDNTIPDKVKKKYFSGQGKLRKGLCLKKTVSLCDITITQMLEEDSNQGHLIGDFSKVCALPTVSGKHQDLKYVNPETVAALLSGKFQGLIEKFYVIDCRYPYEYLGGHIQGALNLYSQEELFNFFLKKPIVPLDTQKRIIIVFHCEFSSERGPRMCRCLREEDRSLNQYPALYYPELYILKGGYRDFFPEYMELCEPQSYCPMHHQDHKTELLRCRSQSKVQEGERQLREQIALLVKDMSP

[10] = tested on: MCF7; assay: Cell cycle arrest in human MCF7 cells assessed as accumulation at G2/M phase at 200 uM after 48 hrs by propidium iodide staining-based flow cytometry (reference value: 21 +/- 0.04%); assay type: functional
[11] = molecular target: T3, M-phase inducer phosphatase 2; assay: (§3) Inhibition of recombinant phosphatase activity of Cdc25B catalytic domain expressed in Escherichia coli BL21(DE3) using OMFP as substrate by spectrofluorimetric analysis
[12] = molecular target: T1, M-phase inducer phosphatase 2 (Homo sapiens); assay: as §3
[13] = tested on: MCF7; assay: Cell cycle arrest in human MCF7 cells assessed as accumulation at G1 phase at 200 uM after 24 hrs by propidium iodide staining-based flow cytometry (reference value: 81.3 +/- 0.01%); assay type: functional
[14] = tested on: MCF7; assay: Cell cycle arrest in human MCF7 cells assessed as accumulation at S phase at 200 uM after 24 hrs by propidium iodide staining-based flow cytometry (reference value: 9.35%); assay type: functional
[15] = tested on: MCF7; assay: Cell cycle arrest in human MCF7 cells assessed as accumulation at S phase at 200 uM after 48 hrs by propidium iodide staining-based flow cytometry (reference value: 14.5 +/- 0.01%); assay type: functional
[16] = tested on: K562; assay: Growth inhibition against human K562 cells expressing Cdc25A-C assessed as cell viability at 200 uM after 72 hrs by MTS assay; assay type: functional, cell-based; summary of the method: as §1
[17] = molecular target: T5, M-phase inducer phosphatase 1 (Homo sapiens) (UniProt P30304); assay: Inhibition of recombinant phosphatase activity of Cdc25A catalytic domain expressed in Escherichia coli BL21(DE3) using OMFP as substrate at 100 uM after 15 mins by fluorimetric assay
T5 sequence (whole entry): T2 sequence (P30304 whole entry)

[18] = tested on: MCF7; assay: Cell cycle arrest in human MCF7 cells assessed as accumulation at G2/M phase at 200 uM after 24 hrs by propidium iodide staining-based flow cytometry (reference value: 9.4 +/- 0.04%); assay type: functional
[19] = tested on: MCF7; assay: Cell cycle arrest in human MCF7 cells assessed as accumulation at G1 phase at 200 uM after 48 hrs by propidium iodide staining-based flow cytometry (reference value: 64.5 +/- 0.02%); assay type: functional

| IC50 [1] | inhibition [3] | Ki [4] | Ki [6] | inhibition [7] | IC50 [8] | inhibition [9] | IC50 [11] | inhibition [12] | inhibition [17] | SMILES | growth inhibition (GI) [2] | growth inhibition (GI) [5] | Activity [10] | Activity [13] | Activity [14] | Activity [15] | growth inhibition (GI) [16] | Activity [18] | Activity [19] |
| --- | --- | --- | --- | --- | --- | --- | --- | --- | --- | --- | --- | --- | --- | --- | --- | --- | --- | --- | --- |
| 0.02 µM | – | – | – | – | – | – | – | – | – | Cc1nc2c(s1)C(=O)C=C(NCCCN(C)CCCNC1=CC(=O)c3nc(-c4cc(F)ccc4F)oc3C1=O)C2=O | – | – | – | – | – | – | – | – | – |
| – | 80% | 2.3 µM | 5.3 µM | Active | 6 µM | 63% | 17.5 µM | Dose-dependent effect | 80% | O=C(O)c1ccc(C(=O)c2ccccc2C(=O)O)cc1C(=O)O | Active | Active | 1.4% | 59.1% | 14.1% | 1.6% | Active | 26.6% | 97% |
